Key:
Assay type in all cases: toxicity, cell-based
[1] = system: HEK-293T; test: Incucyte cell viability with HEK293T; conditions: human, 10 µM, compound concentration 10 uM; note: filed as whole numbers so only -1 and 0 and 1 occur
[2] = system: U2OS; test: Incucyte cell viability with U2OS; conditions: human, 10 µM, compound concentration 10 uM; note: filed as whole numbers so only -1 and 0 and 1 occur
[3] = system: U2OS; test: Multiplex assay against U2OS; conditions: human
Summary of the method: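 Phenotypes for tubulin, mitochondrial mass and membrane permeability are expressed as per cents of healthy-nucleus cells. Cells were stained live at seeding with Hoechst33342, BioTracker Green Microtubule Cytoskeleton Dye, MitoTracker Red and Annexin V Alexa Fluor 680, then imaged after compound addition on a CQ1 microscope at 37°C and 5% CO2. Machine-learning gating in CellPathfinder separated Hoechst high-intensity objects from normal cells, divided normal cells by nuclear state (healthy, pyknosed, fragmented) and divided pyknosed cells into mitotic or apoptotic.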

[4] = 6 h, replicate number 1, timepoint 6 hours
[5] = 12 h, replicate number 1, timepoint 12 hours
[6] = 18 h, replicate number 1, timepoint 18 hours
[7] = 24 h, replicate number 1, timepoint 24 hours
[8] = 12 h, 1 µM, compound concentration 1 uM, replicate 1
[9] = 12 h, 1 µM, compound concentration 1 uM, replicate 2
[10] = 12 h, 10 µM, compound concentration 10 uM, replicate 1
[11] = 12 h, 10 µM, compound concentration 10 uM, replicate 2
[12] = 24 h, 1 µM, compound concentration 1 uM, replicate 1
[13] = 24 h, 1 µM, compound concentration 1 uM, replicate 2
[14] = 24 h, 10 µM, compound concentration 10 uM, replicate 1
[15] = 24 h, 10 µM, compound concentration 10 uM, replicate 2
[16] = 48 h, 1 µM, compound concentration 1 uM, replicate 1
[17] = 48 h, 1 µM, compound concentration 1 uM, replicate 2
[18] = 48 h, 10 µM, compound concentration 10 uM, replicate 1
[19] = 48 h, 10 µM, compound concentration 10 uM, replicate 2

CCCCCNC(=N)N/N=C/c1c[nH]c2ccc(OC)cc12.O=C(O)/C=C\C(=O)O [TEGASEROD MALEATE]
Growth Rate ([1]; 0 h, replicate number 2, timepoint 0 hours): 1
Growth Rate [1, 4]: 0
Growth Rate [1, 5]: 0
Growth Rate [1, 6]: 0
Growth Rate [1, 7]: 0
Growth Rate [2, 4]: 0
Growth Rate [2, 5]: 0
Growth Rate [2, 6]: 0
Growth Rate [2, 7]: 0
Population Apoptotic (%) [3, 8]: 66%
Population Fragmented Nuclei (%) [3, 8]: 12%
Population Healthy Nuclei (%) [3, 8]: 75%
Population Hoechst High Intensity Objects (%) [3, 8]: 8%
Population Membrane Permeable-Phenotype (%) [3, 8]: 4%
Population Mitochondria Different-Phenotype (%) [3, 8]: 16%
Population Mitotic Cells (%) [3, 8]: 33%
Population Normal (%) [3, 8]: 91%
Population Pyknosed Nuclei (%) [3, 8]: 11%
Population Tubulin-Different-Phenotype (%) [3, 8]: 10%
Total Cell Count [3, 8]: 73
Population Apoptotic (%) [3, 9]: 20%
Population Healthy Nuclei (%) [3, 9]: 79%
Population Hoechst High Intensity Objects (%) [3, 9]: 3%
Population Mitochondria Different-Phenotype (%) [3, 9]: 22%
Population Mitotic Cells (%) [3, 9]: 80%
Population Normal (%) [3, 9]: 96%
Population Pyknosed Nuclei (%) [3, 9]: 8%
Population Tubulin-Different-Phenotype (%) [3, 9]: 14%
Total Cell Count [3, 9]: 74
Population Apoptotic (%) [3, 10]: 92%
Population Fragmented Nuclei (%) [3, 10]: 36%
Population Healthy Nuclei (%) [3, 10]: 0%
Population Hoechst High Intensity Objects (%) [3, 10]: 12%
Population Membrane Permeable-Phenotype (%) [3, 10]: 100%
Population Mitochondria Different-Phenotype (%) [3, 10]: 100%
Population Mitotic Cells (%) [3, 10]: 7%
Population Normal (%) [3, 10]: 87%
Population Pyknosed Nuclei (%) [3, 10]: 62%
Population Tubulin-Different-Phenotype (%) [3, 10]: 100%
Total Cell Count [3, 10]: 167
Population Apoptotic (%) [3, 11]: 100%
Population Fragmented Nuclei (%) [3, 11]: 22%
Population Healthy Nuclei (%) [3, 11]: 3%
Population Hoechst High Intensity Objects (%) [3, 11]: 35%
Population Mitotic Cells (%) [3, 11]: 0%
Population Normal (%) [3, 11]: 64%
Population Pyknosed Nuclei (%) [3, 11]: 73%
Total Cell Count [3, 11]: 64
Population Apoptotic (%) [3, 12]: 47%
Population Fragmented Nuclei (%) [3, 12]: 9%
Population Healthy Nuclei (%) [3, 12]: 78%
Population Hoechst High Intensity Objects (%) [3, 12]: 4%
Population Membrane Permeable-Phenotype (%) [3, 12]: 6%
Population Mitochondria Different-Phenotype (%) [3, 12]: 13%
Population Mitotic Cells (%) [3, 12]: 52%
Population Normal (%) [3, 12]: 95%
Population Pyknosed Nuclei (%) [3, 12]: 12%
Population Tubulin-Different-Phenotype (%) [3, 12]: 13%
Total Cell Count [3, 12]: 88
Population Apoptotic (%) [3, 13]: 87%
Population Fragmented Nuclei (%) [3, 13]: 10%
Population Healthy Nuclei (%) [3, 13]: 77%
Population Hoechst High Intensity Objects (%) [3, 13]: 5%
Population Membrane Permeable-Phenotype (%) [3, 13]: 5%
Population Mitochondria Different-Phenotype (%) [3, 13]: 21%
Population Mitotic Cells (%) [3, 13]: 12%
Population Normal (%) [3, 13]: 94%
Population Tubulin-Different-Phenotype (%) [3, 13]: 7%
Total Cell Count [3, 13]: 89
Population Apoptotic (%) [3, 14]: 85%
Population Fragmented Nuclei (%) [3, 14]: 42%
Population Healthy Nuclei (%) [3, 14]: 1%
Population Hoechst High Intensity Objects (%) [3, 14]: 16%
Population Membrane Permeable-Phenotype (%) [3, 14]: 100%
Population Mitochondria Different-Phenotype (%) [3, 14]: 100%
Population Mitotic Cells (%) [3, 14]: 14%
Population Normal (%) [3, 14]: 83%
Population Pyknosed Nuclei (%) [3, 14]: 56%
Population Tubulin-Different-Phenotype (%) [3, 14]: 100%
Total Cell Count [3, 14]: 180
Population Apoptotic (%) [3, 15]: 100%
Population Fragmented Nuclei (%) [3, 15]: 44%
Population Healthy Nuclei (%) [3, 15]: 26%
Population Hoechst High Intensity Objects (%) [3, 15]: 39%
Population Mitotic Cells (%) [3, 15]: 0%
Population Normal (%) [3, 15]: 60%
Population Pyknosed Nuclei (%) [3, 15]: 28%
Total Cell Count [3, 15]: 70
Population Apoptotic (%) [3, 16]: 44%
Population Fragmented Nuclei (%) [3, 16]: 7%
Population Healthy Nuclei (%) [3, 16]: 85%
Population Hoechst High Intensity Objects (%) [3, 16]: 3%
Population Membrane Permeable-Phenotype (%) [3, 16]: 2%
Population Mitochondria Different-Phenotype (%) [3, 16]: 11%
Population Mitotic Cells (%) [3, 16]: 55%
Population Normal (%) [3, 16]: 96%
Population Pyknosed Nuclei (%) [3, 16]: 7%
Population Tubulin-Different-Phenotype (%) [3, 16]: 7%
Total Cell Count [3, 16]: 112
Population Apoptotic (%) [3, 17]: 35%
Population Fragmented Nuclei (%) [3, 17]: 10%
Population Healthy Nuclei (%) [3, 17]: 75%
Population Hoechst High Intensity Objects (%) [3, 17]: 1%
Population Membrane Permeable-Phenotype (%) [3, 17]: 6%
Population Mitochondria Different-Phenotype (%) [3, 17]: 17%
Population Mitotic Cells (%) [3, 17]: 64%
Population Normal (%) [3, 17]: 98%
Population Pyknosed Nuclei (%) [3, 17]: 13%
Population Tubulin-Different-Phenotype (%) [3, 17]: 10%
Total Cell Count [3, 17]: 110
Population Apoptotic (%) [3, 18]: 91%
Population Fragmented Nuclei (%) [3, 18]: 50%
Population Healthy Nuclei (%) [3, 18]: 1%
Population Hoechst High Intensity Objects (%) [3, 18]: 14%
Population Membrane Permeable-Phenotype (%) [3, 18]: 100%
Population Mitochondria Different-Phenotype (%) [3, 18]: 100%
Population Mitotic Cells (%) [3, 18]: 8%
Population Normal (%) [3, 18]: 85%
Population Pyknosed Nuclei (%) [3, 18]: 48%
Population Tubulin-Different-Phenotype (%) [3, 18]: 100%
Total Cell Count [3, 18]: 260
Population Apoptotic (%) [3, 19]: 100%
Population Fragmented Nuclei (%) [3, 19]: 64%
Population Healthy Nuclei (%) [3, 19]: 24%
Population Hoechst High Intensity Objects (%) [3, 19]: 39%
Population Membrane Permeable-Phenotype (%) [3, 19]: 90%
Population Mitochondria Different-Phenotype (%) [3, 19]: 90%
Population Mitotic Cells (%) [3, 19]: 0%
Population Normal (%) [3, 19]: 60%
Population Pyknosed Nuclei (%) [3, 19]: 11%
Population Tubulin-Different-Phenotype (%) [3, 19]: 90%
Total Cell Count [3, 19]: 103
